Measured values pooled from the literature.
Target: Serine/threonine-protein kinase Nek2 (NEK2, Homo sapiens, UniProt P51955)
Sequence (P51955 1-445, as in one of the studies): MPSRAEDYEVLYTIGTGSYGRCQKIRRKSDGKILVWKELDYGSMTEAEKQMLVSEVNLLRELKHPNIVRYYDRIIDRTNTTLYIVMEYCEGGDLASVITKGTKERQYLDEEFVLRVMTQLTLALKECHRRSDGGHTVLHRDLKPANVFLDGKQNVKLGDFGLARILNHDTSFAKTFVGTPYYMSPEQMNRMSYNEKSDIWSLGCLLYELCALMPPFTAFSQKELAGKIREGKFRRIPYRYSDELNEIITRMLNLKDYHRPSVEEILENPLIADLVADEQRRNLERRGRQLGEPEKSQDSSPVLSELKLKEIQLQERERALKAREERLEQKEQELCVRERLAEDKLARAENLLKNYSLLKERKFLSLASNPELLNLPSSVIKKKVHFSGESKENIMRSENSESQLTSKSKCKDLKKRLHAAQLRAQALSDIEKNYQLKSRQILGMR

Nc1ncc(-c2nc(N3CCOCC3)nc(N3CCOCC3)n2)c(C(F)F)n1 — remaining binding (binding; competition with immobilised ligand; 10 µM): 87%
Cc1nn(C)cc1-c1nc2c(N3CCN(Cc4ccc(Cl)cc4)CC3)c(Cl)cnc2[nH]1 — remaining binding (binding; competition with immobilised ligand; 1 µM): 100%
CC(C)(C)c1cc(C=C(C#N)C#N)cc(Br)c1O — remaining activity (enzyme activity; inhibitor; 0.5 µM): 96%
COc1ncccc1-c1cnn2ccc(N3CCN(C(=O)OC(C)C)CC3)nc12 — remaining binding (binding; competition with immobilised ligand; 1 µM): 86%
C#Cc1n[nH]c2c(-c3cn(C(C)c4ccccn4)c(=O)[nH]c3=O)cc(F)cc12 (stereo not drawn) — inhibition (enzyme activity; inhibitor; 1 µM): -4.6%
Cn1cc(-c2cc(F)cc(N3CCn4c(cc5c4CCCC5)C3=O)c2CO)cc(Nc2ccc(N3CCN(C4COC4)CC3)cn2)c1=O — inhibition (enzyme activity; inhibitor; 0.1 µM): 10%
N#CC1(c2ccccn2)CCN(Cc2cc(C(=O)O)c(=O)n3ccccc23)CC1 — remaining binding (cell-free assay; competition with immobilised ligand; 1 µM): 100%
C#Cc1n[nH]c2c(-c3cn([C@@H](C)c4ccccc4)c(=O)[nH]c3=O)cc(F)cc12 — inhibition (enzyme activity; inhibitor; 0.1 µM): 0.5%
Cn1cncc1[C@](O)(COc1ccc(C#N)cc1-c1ccc(OC(F)(F)F)cc1)c1ccc(C#N)cc1 — remaining binding (cell-free assay; competition with immobilised ligand; 1 µM): 100%
Cn1cc(-c2cccc(N3CCc4c(sc5c4CC(C)(C)C5)C3=O)c2CO)cc(Nc2ccncn2)c1=O — inhibition (enzyme activity; inhibitor; 1 µM): 4%
O=c1[nH]c2ccccc2n1C1CCN(Cc2ccc(-c3[nH]c4cc5ncnc5cc4nc3-c3ccccc3)cc2)CC1 — remaining signal (cell-free assay; 0.5 µM): 96.8%
COc1cc(Nc2ncc(F)c(Nc3ccc4c(n3)NC(=O)C(C)(C)O4)n2)cc(OC)c1OC — inhibition (binding; competition with immobilised ligand; 10 µM): 83%
